Bioassay records (PubChem BioAssay)
NPY-Y2 antag: antagonists of human neuropeptide Y receptor Y2 | NPY-Y2 expressing cells, antagonist mode | 0.99% of 140,000 active | inhibition, % at 2.7 µM;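 also: 0% = vehicle with agonist challenge and 100% = reference antagonist with challenge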
NPY Y1 blocker: NPY-Y1 (human) receptor antagonism; 1% of 200,000 active; HEK293-CNG Y1 cells, membrane potential fluorescence; NPY at EC95, then isoproterenol; inhibition, % at 3.6 µM; P25929;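 active = inhibition above the campaign mean inhibition of all tested compounds plus 3 SD, cut at about 20% in these data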;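 also: 0% = DMSO wells given NPY plus isoproterenol and 100% = isoproterenol alone without NPY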
Target sequence (P25929 whole entry, looked up): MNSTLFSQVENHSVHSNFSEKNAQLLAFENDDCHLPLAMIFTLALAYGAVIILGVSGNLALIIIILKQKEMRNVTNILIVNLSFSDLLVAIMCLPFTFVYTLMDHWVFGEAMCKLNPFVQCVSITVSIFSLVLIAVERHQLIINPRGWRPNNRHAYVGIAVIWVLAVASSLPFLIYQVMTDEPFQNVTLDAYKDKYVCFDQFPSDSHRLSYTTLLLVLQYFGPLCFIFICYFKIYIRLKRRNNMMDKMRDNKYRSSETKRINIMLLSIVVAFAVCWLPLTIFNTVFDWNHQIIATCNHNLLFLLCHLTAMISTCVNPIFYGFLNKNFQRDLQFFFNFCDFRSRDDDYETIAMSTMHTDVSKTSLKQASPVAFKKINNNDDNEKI
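System: HEK293 cells with Y1 receptor plus CNG channel / Probe or stimulus: NPY 25 nM then isoproterenol 1 µM plus Ro 20-1724 25 µM / Compound: one concentration, 3.6 µM, in 0.4% DMSO / Schedule: compound incubation 1 h at room temperature, readout 45 min post-stimulation / Measured by: membrane potential fluorescence / Read-out: % inhibition of NPY effect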
NPY1 pot ag: potentiates or activates human NPY-Y1 receptor. P25929. NPY-Y1 expressing cells, potentiator/agonist activation. activation, % at 3.6 µM. 0.37% of 220,000 active; in the data active = activation above about 33%, passing the limit was not always enough;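 also: cells stimulated with NPY at EC10 then isoproterenol at EC100; 0% = low agonist plus stimulus and 100% = saturating agonist plus stimulus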
NPY-Y2 PAM-ag: potentiators or agonists of human neuropeptide Y receptor Y2. 0.45% of 220,000 active. cells expressing NPY-Y2, potentiator/agonist read-out. activation, % at 3.6 µM. P49146; in the data active = activation above about 27%;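 also: cells stimulated with NPY near EC25 plus isoproterenol at EC100; 0% = vehicle plus submaximal agonist and 100% = vehicle plus saturating agonist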
NPY-Y1 ant conf: confirmation of human neuropeptide Y receptor Y1 antagonists | shares compounds with NPY Y1 blocker | HEK293-CNG NPY-Y1, membrane potential fluorescence, cAMP; NPY challenge against isoproterenol-raised cAMP | inhibition, % at 3.6 µM | 21% of 1,200 active | AID 1254; in the data active = inhibition above about 20%;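 also: 0% = vehicle with agonist plus stimulus and 100% = stimulus alone without agonist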
NPY2 antag ctr: human NPY-Y2 antagonism in NPY-Y1 counter-screen. HEK293 NPY-Y2 CNG membrane potential fluorescence; cells given NPY, then isoproterenol. 28% of 1,200 active. inhibition, % at 3.6 µM. shares compounds with NPY Y1 blocker;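 also: 0% = DMSO with agonist challenge and 100% = reference antagonist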
Numbers without * were called inactive; . = no result given. Rows were chosen to be rich in hits. Some 1.8% of all compounds tested hit in one or more screens of this group. Rule as the data show it, unless noted: active = inhibition above about 17%; inactive = the rest.

SMILES	NPY-Y2 antag	NPY Y1 blocker	NPY1 pot ag	NPY-Y2 PAM-ag	NPY-Y1 ant conf	NPY2 antag ctr
CCN1/C(=C/C(C)=C/c2sc3ccccc3[n+]2CC)Sc2ccccc21	.	106*	-12	4	79*	53*
Cc1ccccc1NC(=O)c1ccccc1NC(=O)Cc1cccc2ccccc12	0	3	24	2	.	.
Cc1cccc(C(C)(C)C)c1OCCCCN1CCCC1	9	21*	-23	-17	10	15
CS(=O)(=O)N(CC(=O)N1CCN(c2ccccc2)CC1)c1ccc(Cl)c(C(F)(F)F)c1	6	9	-3	-25	.	.
Cc1cccc(NC(=O)c2cc(-c3ccccn3)nc3ccccc23)c1C	.	39*	-122	-59	25*	23*
Cc1cc(N)nc2nc(C(F)(F)F)nn12	.	0	-9	-1	.	.
Cc1nn(C2CCCO2)c(=O)nc1N (stereo not given)	.	2	-3	-3	.	.
COc1ccc(-c2cc(-c3n[nH]c(=S)n3-c3ccccc3OC)[nH]n2)cc1	16	32*	-66	-15	37*	66*
c1ccc(Oc2ncnc3oc(-c4ccccc4)cc23)cc1	2	-1	7	-8	.	.
O=[N+]([O-])c1ccc(O)c(/C=N/NC2=NS(=O)(=O)c3ccccc32)c1	.	35*	-10	-13	0	2
Cc1cc(C)cc(NC(=O)Nc2ccc(-n3ccc(C(F)(F)F)n3)cc2)c1	.	.	40	13	.	.
COc1cccc(N(CC(=O)N/N=C(\C)c2cccs2)S(C)(=O)=O)c1	1	-2	-5	9	.	.
Cc1ccccc1Nc1nc(N)c2ccccc2n1	.	3	-8	12	.	.
Cn1c(-c2ccc3c(c2)OCO3)cnc1NCc1cccc(O)c1	.	1	-5	-23	.	.
CCOC(=O)c1sc(NC(NC(=O)c2ccco2)(C(=O)OC)C(F)(F)F)nc1C (stereo not given)	5	32*	2	-13	8	13
COc1ccc(-n2c(-c3ccc(Cl)cc3)c[n+]3c2CCc2ccccc2-3)cc1	.	23*	-8	-6	24*	11
COc1ccc(CC2(CO)CCN(C/C=C/c3ccccc3OC)CC2)cc1	.	27*	-30	-15	17	23*
O=C(Nc1ccn(-c2ccccc2)n1)c1ccc(S(=O)(=O)N2CCCCCC2)cc1	0	-1	-16	-8	.	.
O=C(c1cc(-c2cccs2)on1)N1CCN(c2ccc(F)cc2)CC1	9	9	-4	6	.	.
CCN(CC)S(=O)(=O)c1ccc(Oc2ccc(S(=O)(=O)N(CC)CC)cc2)cc1	4	32*	-20	-3	21*	13
CN(CCOC(=O)c1cccc(F)c1)Cc1ccccc1	3	26*	-2	-2	1	3
Cc1cc(C)n(CC(=O)O)c(=O)c1[N+](=O)[O-]	.	-3	9	9	.	.
COc1ccc(/C=C2\SC(=S)N(CC3CCCO3)C2=O)cc1 (stereo not given)	.	.	11	10	.	.
O=C(N/N=C/c1cccc([N+](=O)[O-])c1)c1cc(-c2ccc3c4c(cccc24)CC3)n[nH]1	0	-5	2	24	.	.
CSCCC(NC(=O)c1ccco1)C(=O)OC(C)C(=O)NC(=O)NC1CCCCC1 (stereo not given)	2	25*	-27	-21	8	8
SMILES	NPY-Y2 antag	NPY Y1 blocker	NPY1 pot ag	NPY-Y2 PAM-ag	NPY-Y1 ant conf	NPY2 antag ctr
N=c1n(Cc2ccccc2)c2ccccc2n1CC(O)c1ccccc1 (stereo not given)	16	28*	-24	-14	9	16
O=[N+]([O-])c1ccc2[nH]ncc2c1	.	-6	21	9	.	.
Cc1ccc(C(=O)c2cc([N+](=O)[O-])ccc2N2CC(C)OC(C)C2)cc1 (stereo not given)	4	0	-10	6	.	.
CC(C)(C)Nc1nc(N2CCCC2)nc(N2CCCC2)n1	15	19	18	11	.	.
O=C1c2cccc3c(N4CCCCC4)ccc(c23)C(=O)N1c1ccc(O)cc1	.	22*	-21	-18	15	20*
Cc1ccc(NC(=O)C(Nc2ccccc2)c2ccccc2)cc1 (stereo not given)	4	-2	-8	8	.	.
CC(=O)N(Cc1nc2sc(C)c(C)c2c(=O)[nH]1)C1CCCC1	.	-13	-3	2	.	.
CCn1nc(CC(=O)Nc2nnc(CC(=O)N3CCCC3)s2)c2ccccc2c1=O	4	20*	-18	-20	-1	4
N#CC(C#N)C(c1ccsc1)c1c(-c2ccccc2)[nH][nH]c1=O (stereo not given)	10	24*	-17	8	34*	34*
Cc1cc(N2CCN(c3ccc(F)cc3)CC2)nc(-c2ccccc2)n1	3	21*	-42	-6	3	6
CCN(CC)S(=O)(=O)c1cccc(-c2nnc(SCC(=O)c3cc(C)n(C)c3C)o2)c1	2	-1	-12	12	.	.
CCCCN(c1ccc(C(=O)OC)cc1)S(=O)(=O)c1ccccc1	.	86*	-8	-15	10	7
CCOC(=O)c1c(-c2ccccc2)csc1NC(=O)CSc1nc(C)cc(C)n1	9	20*	-36	-23	9	15
CCOC(=O)C1(Cc2ccccc2)CCN(Cc2cccn2-c2nccs2)CC1	.	29*	-33	-10	12	22*
CC(=O)Nc1ccc(C(=O)CSc2nccc(=O)[nH]2)cc1	.	3	-20	-15	.	.
COc1cc(/C=N/NC(=O)c2ccc([N+](=O)[O-])cc2Cl)cc(Br)c1O	3	-7	0	1	.	.
O=[N+]([O-])c1ccc(C2CCCC/C2=N/OCc2ccc(F)cc2)c([N+](=O)[O-])c1 (stereo not given)	12	12	-15	-15	.	.
COc1ccc(C(=O)C2CCCN(Cc3cccn3-c3ccccn3)C2)c(OC)c1 (stereo not given)	.	27*	-28	-36	21*	18*
O=C(CCCc1cccs1)Nc1nc(-c2ccc(F)cc2)cs1	15	25*	-33	-10	19	16
O=C(NCc1ccco1)c1nc(-c2ccc(F)cc2)no1	.	24*	-30	-21	11	9
Clc1ccc(-c2nc3cnccn3c2Nc2ccc3c(c2)OCO3)cc1	10	15	5	12	.	.
Cc1cccn2c(=O)c(C=O)c(NCc3ccccc3)nc12	.	.	-15	-9	.	.
Clc1ccc(SCCOCCN2CCc3ccccc3C2)cc1	.	23*	-23	-5	15	12
CCCOc1ccc(-c2nc(OC)c3ccccc3n2)cc1	3	20*	-37	3	12	18*
